Bioassay records: PubChem, Sanford-Burnham Center for Chemical Genomics
LMPTP inh – LMPTP (human) inhibition; AID 651560; inhibition, % at 20 µM; 360,000 tested, 0.22% active; P24666; recombinant LMPTP-A, OMFP fluorogenic substrate, fluorescence intensity;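 active = compounds that cut the enzyme signal by at least half of the control window in the single-dose screen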
Target sequence (P24666 whole entry, looked up): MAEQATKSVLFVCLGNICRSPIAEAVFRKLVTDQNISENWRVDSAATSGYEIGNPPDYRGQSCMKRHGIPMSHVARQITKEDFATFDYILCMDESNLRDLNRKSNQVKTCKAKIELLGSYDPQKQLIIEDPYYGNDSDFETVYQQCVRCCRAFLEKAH
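Assay system: LMPTP-A, protein tyrosine phosphatase of low molecular weight / Medium: pH 6.0 Bis-Tris buffer with DTT and Triton X-100 / Schedule: 50 min enzyme reaction at room temperature, protected from light / Measured by: endpoint fluorescence intensity from OMFP dephosphorylation / Read-out basis: % inhibition relative to no-enzyme and uninhibited control wells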
STEP block – STEP (human) phosphatase inhibition | P54829 | inhibition, % at 20 µM | recombinant STEP, OMFP fluorogenic substrate, fluorescence | 360,000 tested, 0.25% active | AID 588621;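 active = inhibition at 20 µM, scaled per plate between control wells, above about 37%, limit read from the data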
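Material: STEP (striatal-enriched tyrosine phosphatase) enzyme, cell-free | Medium: 50 mM Bis-Tris pH 6.0 with 2.5 mM DTT and 0.005% Tween 20 | Read-out: Percent inhibition scaled to no-enzyme and uninhibited-enzyme controls, plate-pattern corrected | Signal: Fluorescence read at 480 nm ex / 540 nm em | Times: 20 min reaction, room temperature, in the dark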
Rpn11 inh – inhibitors of human proteasome Rpn11. 360,000 tested, 0.59% active. O00487. inhibition, % at 20 µM. human 26S proteasome, Ub4-pepOG fluorescence polarization; 20S core pre-blocked with epoxomicin. AID 588493;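 active = inhibition at 20 µM, scaled to each plate's controls, above about 33%, limit read from the data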
Target sequence (O00487 whole entry, looked up): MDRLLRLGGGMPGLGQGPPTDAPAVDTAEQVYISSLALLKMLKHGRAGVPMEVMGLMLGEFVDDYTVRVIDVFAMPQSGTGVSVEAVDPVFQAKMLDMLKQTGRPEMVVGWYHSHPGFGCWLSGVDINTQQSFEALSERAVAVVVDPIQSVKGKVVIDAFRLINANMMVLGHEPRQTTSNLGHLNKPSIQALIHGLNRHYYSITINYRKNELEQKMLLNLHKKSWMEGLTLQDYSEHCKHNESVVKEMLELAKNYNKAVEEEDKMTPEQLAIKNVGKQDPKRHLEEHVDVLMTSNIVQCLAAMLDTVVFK
Scp1 inh – Scp-1 (human) phosphatase inhibition | Q9GZU7 | Recombinant Scp1, phosphopeptide, malachite green phosphate absorbance | inhibition, % at 20 µM | 340,000 tested, 0.88% active | AID 493091;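 active = inhibition above about 50% at 20 µM, limit read from the data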
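Test system – truncated SCP-1 phosphatase (76-261aa) · Reagent – Phosphorylated 17-residue peptide substrate · Incubation – 45 min room-temperature reaction, 5 min colour, 30 min stabiliser · Detection – colorimetric phosphate reagent with accelerator and stabiliser, absorbance at 630 nm · Measure – % inhibition at 20 µM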
DNMT1 inh – DNMT1 (human) enzyme inhibition | P26358 | DNMT1 molecular beacon, Hinp1I cleavage, fluorescence | inhibition (reported as % activation of signal), % at 10 µM | 360,000 tested, 0.83% active | AID 588458; in the data active = inhibition above about 50%
Scp-1 conf – Scp-1 (human) inhibition, single-dose confirmed | shares compounds with Scp1 inh | 2,500 tested, 61% active | inhibition, % at 20 µM | recombinant SCP-1 catalytic domain, phosphate release, malachite green absorbance
MG interference – interferes with malachite green readout, flagging false Scp-1 hits; apparent inhibition (interference), % at 20 µM; 2,500 tested, under 10 active; AID 540313; Colorimetric interference counterscreen, malachite green absorbance 630 nm; shares compounds with Scp1 inh;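 note: compounds added after enzyme reaction finished so only phosphate colour detection is probed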
Scp-1 Tm shift – binds human Scp-1, shifting its melting temperature | shares compounds with Scp1 inh | Recombinant SCP1, Sypro Orange thermal shift Tm | thermal shift relative to vanadate control, % at 40 µM | 1,500 tested, 25% active | AID 540329;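 active = substances whose mean melting-temperature shift, as a percentage of the reference inhibitor's shift, reaches about 5.3%, limit read from the data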
Hits are given with their value; 0 = inactive; - = no result shown. Most compounds without a hit are left out; they make up all but 2% or so of the library.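 Rule for the calls, unless noted: active = inhibition of at least 30% at 20 µM; inactive = the rest.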

SMILES	LMPTP inh	STEP block	Rpn11 inh	Scp1 inh	DNMT1 inh	Scp-1 conf	MG interference	Scp-1 Tm shift
Cc1nnc(N2C(=O)c3oc4ccccc4c(=O)c3C2c2ccco2)s1 (stereo unspecified)	0	0	0	60	0	42	0	0
Cc1ccc2c(c1)N(CC(=O)NC1CCC(C)CC1)C(=O)c1cccnc1O2 (stereo unspecified)	0	0	0	0	0	-	-	-
CCOC(=O)C1(C)C(C(=O)OC)=C(c2ccc(OC)cc2)c2ccccc2N1C(=O)OC (stereo unspecified)	0	0	0	96	0	57	0	0
CC(C)(C)OC(=O)C[C@@H]1C/C=C\C[C@H](CC(=O)N(CCO)Cc2ccccc2)C(=O)N[C@H](C(C)(C)C)COC1=O	0	0	0	0	0	-	-	-
CCOC(=O)[C@]12CCCC=C1N(Cc1ccco1)C(=O)[C@H](CC(=O)N1CCSCC1)C2	0	-	-	-	-	-	-	-
COc1cc2c(cc1OC)CN(C(=O)C1CCCN(C(=O)c3ccc(Cl)cc3)C1)CC2 (stereo unspecified)	0	0	0	0	0	-	-	-
C/C=C/c1ccc2c(c1)O[C@H](CN(C)C(=O)NC1CCCC1)[C@H](C)CN([C@H](C)CO)S2(=O)=O	0	0	0	-	0	-	-	-
CC1CCN(C(=O)Cn2nnc(-c3ccc(C(C)C)cc3)n2)CC1	0	0	0	0	0	-	-	-
O=C(Cn1ccc2ccccc2c1=O)NCCC(=O)Nc1cccnc1	0	0	0	60.4	0	0	0	-
CCCCN(C(=O)c1ccc(Cl)c(S(=O)(=O)N2CCOCC2)c1)c1c(N)n(CCC)c(=O)[nH]c1=O	0	0	0	58	0	0	0	-
c1cc(N2CCOCC2)ccc1-c1ccc2nncn2c1	0	0	0	-	0	-	-	-
COc1ccc(S(=O)(=O)N(C)C[C@H]2Oc3ccc(NC(=O)c4ccncc4)cc3C(=O)N([C@H](C)CO)C[C@@H]2C)cc1	0	0	0	74	0	0	0	-
O=C(O)c1cccc(NC(=O)c2cn(-c3ccccc3)nc2-c2cc3ccccc3o2)c1	56	0	0	58	0	80	0	0
Cc1ccc(C(=O)OCC(=O)Nc2cccc(S(=O)(=O)N3CCCCC3)c2)s1	0	0	0	-	0	-	-	-
COc1ccc(/C(C)=N/NC(=O)c2nnn(-c3nonc3N)c2-c2cccs2)cc1	0	0	0	0	0	-	-	-
CN(CCCC1CCCC1)C(=O)c1cc(COc2ccc(F)c(F)c2)on1	0	0	0	63	0	0	0	-
COc1ccccc1CNS(=O)(=O)c1ccc2[nH]cc(C(=O)O)c(=O)c2c1	0	0	0	55	86	47	0	0
CCOc1ccccc1NC(=O)N1CCC(NC(=O)c2cccc(C)c2)CC1	0	0	0	99	0	67	0	0
O=C(CSc1nnc(CNC(=O)c2c(F)cccc2F)o1)NCc1ccco1	0	0	0	68	0	33	0	0
CCN1C(=NCc2cc(OC)c(OC)c(OC)c2)N[C@@H](c2ccccc2)C(C(=O)OC)=C1C	0	0	0	54	0	0	0	-
O=C(CCCCn1c(=S)[nH]c2ccsc2c1=O)NCc1ccc2c(c1)OCO2	0	0	0	58.7	0	0	0	-
CCC(=O)Nc1c(C#N)c2nc3ccccc3nc2n1-c1ccccc1C	0	0	0	0	0	-	-	-
CCN(CC)S(=O)(=O)c1cccc(C(=O)Nc2ccc(S(=O)(=O)NC3=NCCCCC3)cc2)c1	0	0	0	56	0	0	0	-
COc1ccc(CNC(=O)c2ccc(Cl)c(S(=O)(=O)N3CCOCC3)c2)cc1OC	0	0	0	0	0	-	-	-
C[n+]1cnn2c1SCC1(COC1)C2	0	0	0	104	0	0	0	-
Cc1ccc(S(=O)(=O)CCC(=O)OCC(=O)NCc2ccc(F)cc2)cc1	0	0	0	-	0	-	-	-
